Assay results taken from ChEMBL document CHEMBL1137781, “Synthesis and preclinical evaluation of novel PET probes for P-glycoprotein function and expression” (J Med Chem, 2009).

Key:
[1] = Biodistribution in Wistar rat frontal cortex at 11+/-2 MBq, iv after 80 mins; assay type: ADME, organism-based; conditions: in vivo
Summary of the method: (§1)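 Male Wistar rats (12 h light/dark, chow ad libitum) were fitted with a femoral arterial cannula under isoflurane. They were pretreated via tail vein with saline, cyclosporin A (50 mg/kg), or nonradioactive tracer compound (15 mg/kg; 10 mg/mL in saline with 35% ethanol). The 11C tracer was then given via penile vein, followed by 76 min microPET. Animals were then terminated; excised tissues were weighed and gamma-counted with decay correction. Values are SUVs (tissue MBq/g × body weight g / injected MBq).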

Duodenum [2] = test: Biodistribution in Wistar rat duodenum at 11+/-2 MBq, iv after 80 mins; assay type: ADME, organism-based; conditions: in vivo; summary of the method: as §1
[3] = Biodistribution in Wistar rat amygdala at 11+/-2 MBq, iv after 80 mins; assay type: ADME, organism-based; conditions: in vivo
Plasma [4] = test: Biodistribution in Wistar rat plasma at 11+/-2 MBq, iv after 80 mins; assay type: ADME, organism-based; conditions: in vivo
Summary of the method: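 Male Wistar rats under isoflurane with saline pretreatment via tail vein. Carbon-11 tracer (8–15 MBq, saline-diluted) was given via the penile vein. After the 76 min microPET list-mode scan, the anesthetized animals were killed and blood collected. Plasma was separated by centrifugation (5 min, 1000g), weighed, and gamma-counted with decay correction. Results are given as SUV (tissue MBq/g × body weight/injected dose).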

[5] = Biodistribution in Wistar rat parietal/temporal/occipital cortex at 11+/-2 MBq, iv after 80 mins; assay type: ADME, organism-based; conditions: in vivo; summary of the method: as §1
Cerebellum = test: Biodistribution in 15 mg/kg unlabeled 6,7-dimethoxy-2-(3-(5-methoxy-3,4-dihydronaphthalen-1(2H)-ylidene)propyl)-1,2,3,4-tetrahydroisoquinoline pretreated Wistar rat cerebellum at 13+/-2 MBq, iv after 80 mins; assay type: ADME, organism-based; design: dose 15 mg/kg, route intravenous; conditions: in vivo
Summary of the method: (§2)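 Male Wistar rats given saline or unlabeled compound via tail vein: 15 mg/kg, dissolved at 10 mg/mL in saline with 35% ethanol. [11C] tracer (8-15 MBq) then given via penile vein. After microPET scanning the anesthetized rats were killed. Tissues were excised and weighed, and blood was spun for plasma and cell fraction. γ counting with decay correction. Results as SUV (tissue MBq/g × body weight/injected dose).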

Plasma [6] = test: Biodistribution in Wistar rat plasma at 11+/-2 MBq, iv after 60 mins; assay type: ADME, organism-based; conditions: in vivo, 1 h
Summary of the method: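 Male Wistar rats under isoflurane with a femoral arterial cannula; saline pretreatment via tail vein. Carbon-11 tracer (8–15 MBq, diluted in saline) injected into the penile vein during microPET. 14 arterial samples were drawn from 15 s to 60 min, plasma was separated by centrifugation, and radioactivity was gamma-counted. Results are given as SUV (tissue MBq/g × body weight/injected dose).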

[7] = Biodistribution in Wistar rat red blood cells at 11+/-2 MBq, iv after 80 mins; assay type: ADME, organism-based, Erythrocyte; conditions: in vivo
Liver [8] = test: Biodistribution in Wistar rat liver at 11+/-2 MBq, iv after 80 mins; assay type: ADME, organism-based; conditions: in vivo; summary of the method: as §1
[9] = Biodistribution in 15 mg/kg unlabeled 6,7-dimethoxy-2-(3-(5-methoxy-3,4-dihydronaphthalen-1(2H)-ylidene)propyl)-1,2,3,4-tetrahydroisoquinoline pretreated Wistar rat entorhinal cortex at 13+/-2 MBq, iv after 80 mins; assay type: ADME, organism-based; design: dose 15 mg/kg, route intravenous; conditions: in vivo; summary of the method: as §2
Heart = test: Biodistribution in Wistar rat heart at 11+/-2 MBq, iv after 80 mins; assay type: ADME, organism-based; conditions: in vivo; summary of the method: as §1
[10] = Biodistribution in 15 mg/kg unlabeled 6,7-dimethoxy-2-(3-(5-methoxy-3,4-dihydronaphthalen-1(2H)-ylidene)propyl)-1,2,3,4-tetrahydroisoquinoline pretreated Wistar rat parietal/temporal/occipital cortex at 13+/-2 MBq, iv after 80 mins; assay type: ADME, organism-based; design: dose 15 mg/kg, route intravenous; conditions: in vivo; summary of the method: as §2
[11] = Biodistribution in Wistar rat trachea at 11+/-2 MBq, iv after 80 mins; assay type: ADME, organism-based; conditions: in vivo
Striatum = test: Biodistribution in Wistar rat striatum at 11+/-2 MBq, iv after 80 mins; assay type: ADME, organism-based; conditions: in vivo
Liver [12] = test: Biodistribution in 15 mg/kg unlabeled 6,7-dimethoxy-2-(3-(5-methoxy-3,4-dihydronaphthalen-1(2H)-ylidene)propyl)-1,2,3,4-tetrahydroisoquinoline pretreated Wistar rat liver at 13+/-2 MBq, iv after 80 mins; assay type: ADME, organism-based; design: dose 15 mg/kg, route intravenous; conditions: in vivo; summary of the method: as §2
Duodenum [13] = test: Biodistribution in 15 mg/kg unlabeled 6,7-dimethoxy-2-(3-(5-methoxy-3,4-dihydronaphthalen-1(2H)-ylidene)propyl)-1,2,3,4-tetrahydroisoquinoline pretreated Wistar rat duodenum at 13+/-2 MBq, iv after 80 mins; assay type: ADME, organism-based; design: dose 15 mg/kg, route intravenous; conditions: in vivo; summary of the method: as §2
Ileum = test: Biodistribution in Wistar rat ileum at 11+/-2 MBq, iv after 80 mins; assay type: ADME, organism-based; conditions: in vivo; summary of the method: as §1
Muscle tissue = test: Biodistribution in Wistar rat muscle at 11+/-2 MBq, iv after 80 mins; assay type: ADME, organism-based; conditions: in vivo; summary of the method: as §1
Lung = test: Biodistribution in 15 mg/kg unlabeled 6,7-dimethoxy-2-(3-(5-methoxy-3,4-dihydronaphthalen-1(2H)-ylidene)propyl)-1,2,3,4-tetrahydroisoquinoline pretreated Wistar rat lung at 13+/-2 MBq, iv after 80 mins; assay type: ADME, organism-based; design: dose 15 mg/kg, route intravenous; conditions: in vivo; summary of the method: as §2
Kidney = test: Biodistribution in 15 mg/kg unlabeled 6,7-dimethoxy-2-(3-(5-methoxy-3,4-dihydronaphthalen-1(2H)-ylidene)propyl)-1,2,3,4-tetrahydroisoquinoline pretreated Wistar rat kidney at 13+/-2 MBq, iv after 80 mins; assay type: ADME, organism-based; design: dose 15 mg/kg, route intravenous; conditions: in vivo; summary of the method: as §2
[14] = Biodistribution in Wistar rat cingulate cortex at 11+/-2 MBq, iv after 80 mins; assay type: ADME, organism-based; conditions: in vivo
[15] = Biodistribution in 15 mg/kg unlabeled 6,7-dimethoxy-2-(3-(5-methoxy-3,4-dihydronaphthalen-1(2H)-ylidene)propyl)-1,2,3,4-tetrahydroisoquinoline pretreated Wistar rat medulla at 13+/-2 MBq, iv after 80 mins; assay type: ADME, organism-based, Medulla of organ; design: dose 15 mg/kg, route intravenous; conditions: in vivo; summary of the method: as §2
Spleen = test: Biodistribution in 15 mg/kg unlabeled 6,7-dimethoxy-2-(3-(5-methoxy-3,4-dihydronaphthalen-1(2H)-ylidene)propyl)-1,2,3,4-tetrahydroisoquinoline pretreated Wistar rat spleen at 13+/-2 MBq, iv after 80 mins; assay type: ADME, organism-based; design: dose 15 mg/kg, route intravenous; conditions: in vivo; summary of the method: as §2
Plasma [16] = test: Biodistribution in 15 mg/kg unlabeled 6,7-dimethoxy-2-(3-(5-methoxy-3,4-dihydronaphthalen-1(2H)-ylidene)propyl)-1,2,3,4-tetrahydroisoquinoline pretreated Wistar rat plasma at 13+/-2 MBq, iv after 80 mins; assay type: ADME, organism-based; design: dose 15 mg/kg, route intravenous; conditions: in vivo; summary of the method: as §2
[17] = Biodistribution in 15 mg/kg unlabeled 6,7-dimethoxy-2-(3-(5-methoxy-3,4-dihydronaphthalen-1(2H)-ylidene)propyl)-1,2,3,4-tetrahydroisoquinoline pretreated Wistar rat cingulate cortex at 13+/-2 MBq, iv after 80 mins; assay type: ADME, organism-based; design: dose 15 mg/kg, route intravenous; conditions: in vivo; summary of the method: as §2

SUV [1]: 0.65
SUV (Duodenum [2]): 3.06
SUV [3]: 0.65
SUV (Plasma [4]): 0.49
SUV [5]: 0.65
SUV (Cerebellum): 0.4
SUV (Plasma [6]): 0.49
SUV [7]: 0.24
SUV (Liver [8]): 1.75
SUV [9]: 0.49
SUV (Heart): 0.48
SUV [10]: 0.43
SUV [11]: 1.25
SUV (Striatum): 0.46
SUV (Liver [12]): 2.34
SUV (Duodenum [13]): 1.01
SUV (Ileum): 1.94
SUV (Muscle tissue): 0.52
SUV (Lung): 2.13
SUV (Kidney): 1.3
SUV [14]: 0.7
SUV [15]: 0.46
SUV (Spleen): 1.72
SUV (Plasma [16]): 0.56
SUV [17]: 0.31
SMILES: COc1cc2c(cc1OC)CN(CC/C=C1\CCCc3c(O[11CH3])cccc31)CC2
